Series [1] in a line: Cytotoxicity, sulforhodamine B. The series is classed as cell-based. As to conditions: human, MDA-MB-231 cells. Summed up:
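MDA-MB-231 cells (DMEM high glucose, 10% FBS, antibiotic/antimycotic) plated at 5,000 cells/well and left to adhere overnight at normoxia. Pre-incubated 1 h with titrated test compound, then cultured at normoxia (21% O2, 5% CO2) or hypoxia (1% O2, 5% CO2). SRB stain after 96 h, OD read at 540 nm. IC50 given as mean±SEM, n=3.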

Series [2] has as its system HIF-1α. The series can be described thus: Western blot of HIF-1α protein expression in MDA-MB-231 cells. It is filed as cell-based. The settings on record: hypoxic conditions (1% oxygen). In general terms: In western blotting, separated proteins are transferred to a membrane and probed.
In series [3] the test system is PHD3. The series can be described thus: Quantitative real-time PCR, PHD3 mRNA in MDA-MB-231 cells. The series is classed as cell-based. The settings on record: 10 μM, 8 h, normalized to Cyclophilin A, n=3. The procedure, abridged:
(§1)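 MDA-MB-231 cells seeded at 3.5×10^5/well in six-well plates overnight. Treated 8 h with 10 μM test compound in medium under hypoxia (1% O2) or normoxia; controls got medium with […] DMSO. Total RNA isolated and reverse-transcribed. SYBR Green qPCR run with 40 ng cDNA/well, normalised to Cyclophilin A, n=3.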

Series [4] deals with HIF1A. The series can be described thus: Quantitative real-time PCR, HIF1A mRNA in MDA-MB-231 cells. The series is classed as cell-based. The settings on record: 10 μM, 8 h, normalized to Cyclophilin A, n=3. The procedure, abridged:
as §1

The test system of series [5] is VEGF. Nature of the series: Quantitative real-time PCR, VEGF mRNA in MDA-MB-231 cells. It is filed as cell-based. The settings on record: 10 μM, 8 h, normalized to Cyclophilin A, n=3. Summed up:
as §1
For orientation: Real-time PCR tracks product formation cycle by cycle.

The nature of series [6]: Aqueous solubility, miniaturized shake-flask with LC-MS/MS. It is filed as physicochemical. The settings on record: for Solubility: room temperature. The procedure, abridged:
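Test compound (1.0 mg) shaken in 1 mL water or pH 7.0 phosphate buffer for 24 h at 450 rpm, room temperature. Suspension spun at 10,000 RPM for 15 min. Supernatant quantified by ESI LC-MS/MS on a PFP column using a 0.1% formic acid/MeOH gradient at 0.4 mL/min.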

Each structure is given as a SMILES string. Values after ≈ are worked out from the molar mass of the structure shown.

Consider `C[C@H]1O[C@@H](O[C@H]2[C@@H](O)C[C@H](O[C@H]3[C@@H](O)C[C@H](O[C@H]4CC[C@@]5(C)[C@H](CC[C@@H]6[C@@H]5C[C@@H](O)[C@]5(C)[C@@H](C7=CC(=O)OC7)CC[C@]65O)C4)O[C@@H]3C)O[C@@H]2C)C[C@H](O)[C@@H]1O` [Digoxin], for which the IC50 at 96 h in series [1] came out at 250 ± 50 nM.

`CC(=O)O[C@@]12CO[C@@H]1C[C@H](O)[C@@]1(C)C(=O)[C@H](O)C3=C(C)[C@@H](OC(=O)[C@H](O)[C@@H](NC(=O)OC(C)(C)C)c4ccccc4)C[C@@](O)([C@@H](OC(=O)c4ccccc4)[C@H]21)C3(C)C` [Docetaxel] yielded an IC50 at 96 h in series [1] of under 5 nM.

Consider `OCc1ccc(-c2nn(Cc3ccccc3)c3ccccc23)o1` [YC-1, 3-(5′-hydroxymethyl-2′-furyl)-1-benzyl indazole], for which the “HIF-1α protein accumulation under hypoxic stress (western blot)” value in series [2] is recorded as “not inhibited”. Also, the “PHD3 mRNA level (qPCR)” value in series [3] (hypoxia (1% oxygen)) is “insignificant”; in series [3] (normoxia), “enhancement of PHD3 mRNA levels”. For the same compound, in series [4] (hypoxia (1% oxygen)), the “HIF1A expression (qPCR)” value was “remained repressed”. Further, in series [4] (normoxia), the “HIF1A expression level (qPCR)” value is listed as “significantly reduced”. In series [5] (hypoxia (1% oxygen)), the “VEGF expression (qPCR)” value is “remained repressed”. Further, the “VEGF expression level (qPCR)” value in series [5] (normoxia) was “significantly reduced”. The Solubility in series [6] (Buffer pH 7.0, 24 h shaking) was 940 ng/mL (≈ 3.09 µM); in series [6] (Water, 24 h shaking), 1241 ng/mL (≈ 4.08 µM). Moreover, the Aqueous solubility was 0.9 µg/mL in series [6] (buffer pH 7.0) and 1.2 µg/mL in series [6] (water).

One may read the IC50 as the concentration that inhibits the measured activity by half. In general, Solubility refers to the concentration that dissolves in the medium under given conditions. A lower Solubility goes with little dissolved substance. In general, Aqueous solubility refers to the dissolved amount per volume that the medium holds. Read a high Aqueous solubility as much dissolved substance.

The values above are taken from publication PMC5346463 (Anticancer research, 2014).
